MrgX1 antag: blocks BAM8-22 activation of human MrgX1 receptor; MRGX1-HEK293 calcium flux, Fluo-4, BAM8-22 antagonism; active compounds read low; AID 588676; 1.3% of 310,000 active; Q96LB2; B-score at 10 µM;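 active means calcium-response B-score plate-corrected more than 3 library SD below zero, starting fluorescence within 5 deviations, no agonist response on first addition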;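 further: peak minus trough fluorescence over baseline after final BAM8-22 challenge near maximal dose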
Target sequence (Q96LB2 whole entry, looked up): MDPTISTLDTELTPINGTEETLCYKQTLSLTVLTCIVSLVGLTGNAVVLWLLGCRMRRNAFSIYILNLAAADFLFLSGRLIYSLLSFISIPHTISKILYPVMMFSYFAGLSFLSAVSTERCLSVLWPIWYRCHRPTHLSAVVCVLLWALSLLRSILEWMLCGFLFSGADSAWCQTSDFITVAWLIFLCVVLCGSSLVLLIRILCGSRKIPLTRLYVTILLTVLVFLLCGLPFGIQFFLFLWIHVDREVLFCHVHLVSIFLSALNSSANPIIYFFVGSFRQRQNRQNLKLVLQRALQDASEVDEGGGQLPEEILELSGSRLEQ
RGS4 block: inhibitors of human RGS4. 0.45% of 310,000 active. HEK293 M3R/RGS4 inducible, Fluo-4 calcium flux; active compounds read high; triggered by carbachol at its EC20. B-score at 10 µM. P49798;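 active means B-score, a plate-corrected calcium signal, over three deviations above library mean, with baseline fluorescence within five deviations of library mean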;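 further: RGS4 expression induced by doxycycline in cells with stable M3 receptor; B-score is computed from the integrated fluorescence ratio over baseline after carbachol; higher B-score means a larger calcium signal and so more RGS4 inhibition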
Target sequence (P49798 whole entry, looked up): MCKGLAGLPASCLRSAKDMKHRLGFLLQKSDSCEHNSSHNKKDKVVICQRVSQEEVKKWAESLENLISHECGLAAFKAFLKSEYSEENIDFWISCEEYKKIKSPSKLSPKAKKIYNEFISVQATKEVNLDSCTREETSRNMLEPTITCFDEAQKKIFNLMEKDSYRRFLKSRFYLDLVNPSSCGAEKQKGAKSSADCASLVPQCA
MrgX1 PAM: allosterically activates human MrgX1 receptor signaling. B-score at 10 µM. AID 588675. Q96LB2. 0.63% of 310,000 active. MrgX1-HEK293, Fluo-4 calcium flux, FDSS; active compounds read high;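 active means plate-corrected calcium response at least 3 library SD above typical, normal starting fluorescence, not activating the receptor alone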;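 further: compound read alongside a low EC10 to EC30 dose of BAM8-22 agonist; peak minus trough fluorescence over baseline measured at the second addition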
RGS4 pot: RGS4 potentiation or activation. B-score at 10 µM. HEK293 M3R/inducible RGS4, carbachol calcium flux Fluo4; active compounds read low. 0.92% of 310,000 active;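 active means B-score of the integrated calcium signal more than 4 SD below the library mean, with starting fluorescence not abnormally high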;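 further: negative B-score means reduced calcium response which marks RGS4 activation or potentiation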
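System: HEK293 FlpIn-TREx cells, stable M3R, doxycycline-inducible RGS4. Timing: overnight RGS4 induction, 30 min dye load 37 °C, 20 min compound RT. Also added: carbachol, ECmax concentration. Measured by: Fluo4 fluorescence kinetic imaging of calcium. Evaluation: integrated calcium ratio converted to B score.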
MrgX1 ag: activates human MrgX1 receptor signaling. MrgX1-HEK293 cells, Fluo-4 calcium fluorescence, agonist mode; active compounds read high. B-score at 10 µM. Q96LB2. 0.44% of 310,000 active. AID 588627;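 active means calcium response B-score plate-corrected fluorescence ratio at least 3 library SD, with starting fluorescence B-score inside 5 SD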
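Material – MrgX1-expressing HEK293 cells · Input – 15,000 cells seeded per well · Dosing – compound as first of three additions · Times – overnight seeding, then 1 h dark dye loading · Measured by – kinetic Fluo-4 NW fluorescence of intracellular calcium · Read-out – B-scored fluorescence response ratio · Benchmarks – positive and negative control wells on each plate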
MrgX1 ant reconf: confirmation of human MrgX1 receptor antagonists; shares compounds with MrgX1 antag; MrgX1-HEK293, BAM8-22 calcium flux, Fluo-4; active compounds read low; remaining BAM8-22 calcium response % of control (active compounds read low), % at 10 µM; 19% of 2,300 active; AID 602420;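 active means remaining agonist calcium response no higher than 100% minus 3 SD of agonist-only control wells, with starting fluorescence near control levels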;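 further: agonist BAM8-22 given at a near maximal EC90 to ECmax level; peak minus minimum fluorescence divided by baseline after agonist addition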
HEK293 Ca flux: counter-screen for MrgX1 antagonists: effect in parental HEK293 cells. shares compounds with MrgX1 antag. Fluo-4 calcium fluorescence, FDSS. fluorescence ratio F(max-min)/F0 at 10 µM. 2% of 4,000 active;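 active means duplicate-averaged calcium fluorescence ratio at least three times the standard deviation of buffer wells, a nonspecific response in parental cells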
HEK293 Ca counter: activity in parental HEK293 cells without MrgX1; shares compounds with MrgX1 antag; parental HEK293 calcium flux, Fluo-4 fluorescence ratio; active compounds read high; fluorescence ratio F(max-min)/F0 at 10 µM; 0.4% of 4,000 active; AID 624114;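 active means calcium fluorescence ratio, averaged over duplicates, at least 3 SD of the buffer-well ratio, meaning a nonspecific response in receptor-free cells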;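 further: untransfected parental HEK293 lacking MrgX1 used as counterscreen for MrgX1 allosteric activators; fluorescence change taken during the second addition on a kinetic imager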
HEK293 Ca cntr2: activity in parental HEK293 cells lacking MrgX1 receptor; AID 624115; 8.7% of 4,000 active; fluorescence ratio F(max-min)/F0 at 10 µM; shares compounds with MrgX1 antag; Fluo-4 calcium fluorescence (FDSS); active compounds read high;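 active means calcium fluorescence ratio at least three times the spread of buffer wells, meaning a non-specific response in parental cells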
An asterisk follows results filed as active; i = inactive; nt = not tested or not shown. The list is not random: actives were taken first. Their share in the collection is about 3.5%.

SMILES | MrgX1 antag | RGS4 block | MrgX1 PAM | RGS4 pot | MrgX1 ag | MrgX1 ant reconf | HEK293 Ca flux | HEK293 Ca counter | HEK293 Ca cntr2
Cc1cccc(-n2ncc3c(NCCc4ccc(S(N)(=O)=O)cc4)ncnc32)c1 | -5.5* | i | i | i | i | 82%* | i | i | i
COc1ccc(Nc2nc(N)nc(CSc3nccn3C)n2)cc1 | -4.9* | i | i | i | i | i | i | i | i
N#Cc1cnc(SCC(=O)N2CCCC2)nc1N | i | i | i | i | i | nt | nt | nt | nt
CC(=O)c1sc(NC(=O)CN2C(=O)NC3(CCCC3)C2=O)nc1-c1ccccc1 | -6.4* | i | i | i | i | i | i | i | i
COC(=O)c1cc(NC(=O)Nc2cccc(Cl)c2)ccc1Cl | -4.7* | i | i | i | i | 82%* | i | i | i
CCOc1ccc(C(=O)NC(=S)NCCCN2CCOCC2)cc1 | i | i | i | i | i | nt | nt | nt | nt
COc1ccc(-c2nc3c(c4nnc(SC(C)C(=O)Nc5ccccc5)n24)COC(C)(C)C3)cc1 (centres undefined) | -6.5* | i | i | i | i | i | i | i | i
O=C(O)CSc1nnc(CNc2cccc(C(F)(F)F)c2)n1Cc1ccco1 | -7.4* | i | i | i | i | 79%* | i | i | i
Cn1c(=O)[nH]c(=O)c2c1nc(NCCCn1ccnc1)n2Cc1ccccc1 | i | i | i | i | i | nt | nt | nt | nt
COc1ccc(OC)c(NC(=O)Nc2cccc3ccccc23)c1 | -4.6* | i | i | i | i | i | i | i | i
CC(=O)N/N=c1\sc2ccccc2n1C | i | i | i | i | i | nt | nt | nt | nt
CNC(=O)c1ccccc1-c1ccccc1 | -5.3* | i | i | i | i | i | i | i | i
CN(C(=O)c1ccc2c(c1)SC1=NS(=O)(=O)CCN12)C(c1ccccc1)c1ccccc1 | i | i | i | i | i | nt | nt | nt | nt
O=C(NCCc1ccccc1)C1CCN(C(=O)NCc2ccccc2)CC1 | -11* | i | i | i | i | i | i | i | i
COC(=O)c1c(NC(=O)CSc2ncnc3ccccc23)sc(C)c1C | i | i | i | i | i | nt | nt | nt | nt
CCc1cccc(CC)c1NC(=O)CSc1nc2ccc(N3C(=O)C4C5C=CC(C5)C4C3=O)cc2s1 (centres undefined) | -8.2* | i | i | i | i | i | i | i | i
O=S(=O)(c1ccc(N2CCC(c3ccc(Cl)cc3)=N2)cc1)N(CCO)CCO | i | i | i | i | i | nt | nt | nt | nt
O=C(COc1ccc(S(=O)(=O)N2CCCC2)cc1Cl)NCc1ccccn1 | -6.2* | i | i | i | i | i | i | i | i
Cc1cc(C(=O)N2CC=C(c3ccccc3)CC2)c2ccccc2n1 | -4.7* | i | i | i | i | i | i | i | i
CCS(=O)(=O)NCCCCc1ccccc1 | i | i | i | i | i | nt | nt | nt | nt
CN(C)/C=C1\SC(=S)N(c2ccc(F)cc2)C1=O | i | i | i | i | i | nt | nt | nt | nt
CC1CCN(c2ccc(C(F)(F)F)cc2N)CC1 | i | i | i | i | i | nt | nt | nt | nt
O=C(O)CCCn1cc(NC(=O)c2ccco2)cn1 | i | i | i | i | i | nt | nt | nt | nt
CC1=CC(=O)C(C(C)C)=C/C1=N/OS(=O)(=O)c1ccccc1 | -14* | i | i | -8.2* | i | i | i | i | i
COc1ccccc1-n1c(C)nc2cc(C(=O)O)ccc21 | -4.8* | i | i | i | i | i | i | i | i
SMILES | MrgX1 antag | RGS4 block | MrgX1 PAM | RGS4 pot | MrgX1 ag | MrgX1 ant reconf | HEK293 Ca flux | HEK293 Ca counter | HEK293 Ca cntr2
O=S(=O)(NC1c2cccc3cccc(c23)C1Sc1ncccn1)c1ccc(Cl)cc1 (centres undefined) | -4.7* | i | i | i | i | i | i | i | i
O=C(NN=C1CCCC1)c1ccn[nH]1 | i | i | i | i | i | nt | nt | nt | nt
Cc1ccc(OCCN2CCN(C(=O)CCC(=O)Nc3nnc(C(C)C)s3)CC2)cc1 | i | i | i | i | i | nt | nt | nt | nt
Cc1ccc(NC(=O)c2ccc3ncsc3c2)cc1S(=O)(=O)N(C)C | -5.4* | i | i | i | i | i | i | i | i
CN1CCCN(C(=O)CNC(=O)Cc2ccccc2)CC1 | i | i | i | i | i | nt | nt | nt | nt
Nc1nnc(SCc2ccccc2Cl)s1 | i | i | i | i | i | nt | nt | nt | nt
Cc1occc1C(=O)NNS(=O)(=O)c1ccc(Cl)cc1 | i | i | i | i | i | nt | nt | nt | nt
Cc1ccc2[nH]c3c(c2c1)CCc1cn[nH]c1-3 | -4.9* | i | i | i | i | i | i | i | i
CC(NC(=O)NC(N)=O)(C(F)(F)F)C(F)(F)F | -5.2* | i | i | i | i | i | i | i | i
Cc1cc(C)nc(SCC(=O)N2CCCCC2)n1 | i | i | i | i | i | nt | nt | nt | nt
CN1CCN(C(c2ccc(Br)cc2)c2cc(Cl)c3cccnc3c2O)CC1 (centres undefined) | -5.3* | i | i | i | i | i | i | i | i

Screens (PubChem BioAssay)
